HTRA1 inhibitor = HTRA1 serine protease inhibitors, primary screen, biochemical, fluorescence polarization, HTS; Q92743; recombinant HTRA1, FP-rhodamine activity-based probe; inhibition, % at 5.96 µM; AID 504803, 2011; 340,000 compounds, 0.5% hits; in the data active = inhibition above about 36%
PAFAH1B3 inh = PAFAH1B3 enzyme inhibitors, primary screen, biochemical, fluorescence polarization, human | recombinant PAFAH1B3, FP-rhodamine probe | inhibition, % at 3.39 µM | Platelet-activating factor acetylhydrolase IB subunit alpha1 (Homo sapiens), Q15102 | 340,000 compounds, 0.28% hits;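 active = inhibition above the screen-wide average of all tested compounds plus 3 SD, cut at about 25% in these data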
PAFAH1B2 inh = PAFAH1B2 enzyme inhibitors, primary screen, biochemical, fluorescence polarization, human; Platelet-activating factor acetylhydrolase IB subunit alpha2 (Homo sapiens), P68402; recombinant PAFAH1B2, FP-rhodamine activity probe; inhibition, % at 3.39 µM; 340,000 compounds, 1.2% hits; AID 492953, 2010;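 active = inhibition above the mean of all tested compounds plus 3 SD, cut at about 24% in these data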
Target sequence (P68402 whole entry, looked up): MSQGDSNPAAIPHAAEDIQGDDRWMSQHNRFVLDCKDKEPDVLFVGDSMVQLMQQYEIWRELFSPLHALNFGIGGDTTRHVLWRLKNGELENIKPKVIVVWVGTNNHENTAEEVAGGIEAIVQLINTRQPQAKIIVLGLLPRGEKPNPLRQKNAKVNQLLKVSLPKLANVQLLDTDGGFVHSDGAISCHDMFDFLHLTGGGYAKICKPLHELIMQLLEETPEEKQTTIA
ABHD4 inh = ABHD4 inhibitors, primary screen, biochemical, fluorescence polarization, mouse; (Lyso)-N-acylphosphatidylethanolamine lipase (Mus musculus), Q8VD66; purified mABHD4, FP-Rh probe fluorescence polarization; inhibition, % at 8.92 µM; 370,000 compounds, 0.54% hits; AID 720543, 2013;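 active = inhibition exceeding the mean over every tested compound plus 3 SD, cut at about 30% in these data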
Target sequence (Q8VD66 whole entry, looked up): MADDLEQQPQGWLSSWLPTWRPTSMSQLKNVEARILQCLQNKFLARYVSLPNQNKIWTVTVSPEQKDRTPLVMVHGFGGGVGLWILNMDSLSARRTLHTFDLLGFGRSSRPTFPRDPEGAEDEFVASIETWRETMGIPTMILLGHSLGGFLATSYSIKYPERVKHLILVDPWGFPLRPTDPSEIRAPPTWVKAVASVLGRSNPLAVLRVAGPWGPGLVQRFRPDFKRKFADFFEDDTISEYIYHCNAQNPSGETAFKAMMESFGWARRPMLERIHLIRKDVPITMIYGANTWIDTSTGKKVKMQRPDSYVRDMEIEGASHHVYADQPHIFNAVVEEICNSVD
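Doses – 8.92 µM, single dose · Material – wild-type mouse ABHD4 protein · Replication – single well per compound (singlicate) · Measure – percent inhibition of probe binding, normalized to plate controls · Schedule – 45 min compound pre-incubation plus 60 min probe step, 25 °C · Detection – fluorescence polarization with parallel and perpendicular emission, 525/598 nm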
PAFAH2 FP inh = PAFAH2 enzyme inhibitors, primary screen, biochemical, fluorescence polarization, human. 340,000 compounds, 0.99% hits. Platelet-activating factor acetylhydrolase 2, cytoplasmic (Homo sapiens), Q99487. AID 492956, 2010. inhibition, % at 3.39 µM. recombinant PAFAH2, FP-rhodamine activity probe;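 active = inhibition above the mean over all tested compounds plus 3 SD, cut at about 30% in these data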;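 also: inhibitors block probe labeling of enzyme so polarization drops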
pPAFAH FP inh = pPAFAH enzyme inhibitors, primary screen, biochemical, fluorescence polarization, human; Platelet-activating factor acetylhydrolase (Homo sapiens), Q13093; AID 463082, 2010; recombinant pPAFAH, FP-rhodamine probe fluorescence polarization; 330,000 compounds, 1.5% hits; inhibition, % at 3.39 µM;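 active = inhibition above the mean inhibition across the screen plus 3 SD, cut at about 25% in these data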;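 also: inhibitors block binding of the rhodamine activity-based probe so polarization drops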
HTRA1 inh conf = HTRA1 protease inhibitors, retest, confirmation, biochemical, fluorescence polarization; shares compounds with HTRA1 inhibitor; recombinant HTRA1, FP-rhodamine activity-based probe; inhibition, % at 5.96 µM; 1,600 compounds, 66% hits; AID 540248, 2011;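 active = mean inhibition over three repeats above a set limit taken from the earlier primary screen, cut at about 37% in these data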;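 also: inhibitors block probe binding so polarization drops and inhibition rises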
A number is an active result; 0 = inactive; - = not tested or not shown; + = active, no number. This is a sample that favours compounds with a hit; in the whole collection about 2.8% have one here.

SMILES	HTRA1 inhibitor	PAFAH1B3 inh	PAFAH1B2 inh	ABHD4 inh	PAFAH2 FP inh	pPAFAH FP inh	HTRA1 inh conf
C=CCN1CCc2c(cc(O)c(O)c2Cl)C(c2ccccc2)C1 (stereo unspecified)	43	0	0	0	0	0	70
COc1ccc(CSc2nnc(SCC(=O)Nc3ccc4c(c3)OCO4)s2)cc1	-	-	-	0	-	-	-
CC(C)=CCN1C(=O)[C@]2(OCCC=C[C@H]2C)c2c(Br)cccc21	-	-	-	0	-	-	-
C/C(=C/c1c[n+](Cc2ccc3c(c2)OCO3)c(N)[nH]1)Cn1[nH]c(=O)n(-c2ccccc2)c1=O	-	-	-	0	-	-	-
O=C(CSc1nnc(CNc2ccc(Cl)cc2)o1)Nc1nc2c(s1)CCCC2	38.5	0	24.3	0	0	0	0
CC(=O)c1ccc(NC(=O)CC2Nc3cccc4cccc(c34)NC2=O)cc1 (stereo unspecified)	57	0	0	0	0	0	0
Cc1cc(C)cc(NC(=O)NCCCN2CCN(c3ccc(F)cc3)CC2)c1	-	-	-	0	-	-	-
CCN(CC)S(=O)(=O)c1cccc(C(=O)N[C@H](C(=O)OCC(N)=O)C(C)C)c1	0	0	0	0	0	0	-
CCN(CC)C(=O)CSc1nnc(-c2cccs2)o1	-	-	-	0	-	-	-
Cc1cc(C)c2nc(NNC(=O)c3ccc(S(=O)(=O)N4CCCC(C)C4)cc3)sc2c1 (stereo unspecified)	51	0	0	0	0	29	54
CCOc1ccc(CNc2ccc(N3CCCC3)cc2)cc1	57.8	0	0	-	0	32.9	0
Cc1cc2cc(CNC(=S)NCc3ccccc3)ccc2n1C	49	0	0	0	0	0	0
COc1cc(/C=C/c2ccc3c(Br)cc(Br)c(O)c3n2)ccc1O	44	0	0	0	0	34	0
Cc1cc(NC(c2ccc(Cl)cc2)c2ccc3cccnc3c2O)no1 (stereo unspecified)	48	0	0	0	0	0	51
Cc1ccc(/C=C/C(=O)c2ccccc(=O)c2O)cc1C	37	0	0	0	0	0	44
CCOc1cc(CNc2ccc(N3CCCC3)cc2)cc(Cl)c1OC	55.4	0	0	0	0	0	0
CC(=O)NC(c1ccc(Cl)cc1)c1ccc2cccnc2c1O (stereo unspecified)	46	0	0	0	0	-	79
O=C(O)c1ccccc1NC(c1ccccc1)c1ccc2cccnc2c1O (stereo unspecified)	49	0	0	0	0	-	68
CC(=O)CC[C@@H]1CC[C@]2(CCCN(C(=O)c3ccno3)C2)O1	-	-	-	0	-	-	-
CCCC(C)C(=O)NC1CCCCN(Cc2ccccc2C)C1=O (stereo unspecified)	-	-	-	0	-	-	-
Cc1[nH]n(-c2ccccc2)c(=O)c1N=Nc1ccccc1O	43	0	0	0	0	-	0
Cc1c(NS(=O)(=O)c2cccc(C(=O)N3CCC(C)CC3)c2)c(=O)n(-c2ccccc2)n1C	0	0	0	0	0	0	-
Cc1ccc(S(=O)(=O)Nc2ccc3oc(=O)sc3c2)c(C)c1	36.9	0	28.0	0	0	0	0
O=C(NC1CCCCC1)C(c1ccc(O)c(O)c1)N(C(=O)Cn1nnc2ccccc21)c1cccc(O)c1 (stereo unspecified)	47	0	0	0	0	0	49
Cc1ccc(C)c(S(=O)(=O)N2CCN(C(=O)c3ccc(-n4cncn4)c([N+](=O)[O-])c3)CC2)c1	0	0	0	0	0	0	-
SMILES	HTRA1 inhibitor	PAFAH1B3 inh	PAFAH1B2 inh	ABHD4 inh	PAFAH2 FP inh	pPAFAH FP inh	HTRA1 inh conf
O=C1C=C(Nc2ccc(O)cc2)C(=O)c2ccccc21	37	0	0	0	0	0	0
Cc1ccc(S(=O)(=O)N2CCOCC2)cc1NC(=O)COC(=O)c1ccco1	0	-	-	0	-	-	-
Cc1ccc2nc(-c3ccc(O)c(O)c3)cn2c1	45	0	0	0	0	0	74
COC1=C[C@H](C(=O)NC2CCN(Cc3ccccc3)CC2)C(C)C(c2ccccc2)CC1=O (stereo partly specified)	-	-	-	0	-	-	-
Cc1cc2cc(CNC(=S)NC3CCCCC3)ccc2n1C	40	0	0	0	0	0	0
COC(=O)[C@]12C[C@H](CC(=O)NCC34CC5CC(CC(C5)C3)C4)C(=O)N(Cc3ccco3)C1=C[C@H](C(C)C)O[C@@H]2C1CC1	-	-	-	0	-	-	-
O=C(CC1CCCC1)N1CC[C@H]2[C@H](CCCN2Cc2cc(F)cc(F)c2)C1	-	-	-	0	-	-	-
Oc1ccc(-c2csc(-c3cccnc3)n2)cc1O	37	0	0	0	0	0	47
N/C(Cc1ccc(Cl)c(Cl)c1)=N\OC(=O)c1ccc(Br)o1	+	0	0	0	0	0	0
Nc1cccc(Nc2nc(OC(C(F)(F)F)C(F)(F)F)nc(OC(C(F)(F)F)C(F)(F)F)n2)c1	38	0	0	0	0	0	0
O[C@H](COc1ccc(F)cc1)CN1CCC(C(O)(c2ccccc2)c2ccccc2)CC1	-	-	-	0	-	-	-
CCCCC1=CC2=CC(=O)C(C)(OC(=O)C3CCCC3)C(=O)C2=CO1 (stereo unspecified)	39	0	0	0	0	0	44
Oc1ccc(-c2csc(Nc3ncccn3)n2)cc1O	54	0	0	0	0	-	59
C(#CC1=CCCCC1)CNCC1CC1	-	-	-	0	-	-	-
CN(C)c1ccc(NC(=O)c2cccc(C(=O)Nc3ccc(N(C)C)cc3)n2)cc1	44	0	0	0	0	26	65
COc1ccc(CCC(=O)Nc2ccc(C)c(S(=O)(=O)N(C)C)c2)cc1OC	0	0	0	0	0	0	-
N#CC1=C(N)Oc2c(ccc3cccnc23)C1c1ccccc1 (stereo unspecified)	41	0	0	0	0	0	0
CCn1c(/C=C/c2ccc(O)cc2)nc2ccccc2c1=O	0	0	0	0	0	0	-
CC1CCCN(CCCNS(=O)(=O)c2cc3c(cc2Br)CCN3C(=O)C2CC2)C1 (stereo unspecified)	-	-	-	0	-	-	-
CCS(=O)(=O)Nc1ccc2c(c1)C(=O)N(C)[C@@H]1CC[C@H](CC(=O)N3CCCCC3)O[C@H]1CO2	-	-	-	0	-	-	-
O=C(CSc1nnc(COc2ccc(Cl)cc2)n1Cc1ccco1)Nc1ccc(OCc2ccccc2)cc1	-	-	-	0	-	-	-
CCCn1c(Nc2nc3ccccc3n2C)nc2ccccc21	39.3	0	0	0	0	0	46.9
CN(CC(=O)Nc1ccccc1Br)C(=O)c1cc([N+](=O)[O-])ccc1N1CCOCC1	92	+	176	0	139	0	0
Cc1ccc2nc(NNC(=O)c3ccc(S(=O)(=O)N4CCc5ccccc5C4)cc3)sc2c1	49	0	0	0	0	0	0
Cc1cccc(NC(=O)C2CCN(c3ncccn3)CC2)c1C	-	-	-	0	-	-	-

Screening data deposited in PubChem by The Scripps Research Institute Molecular Screening Center.
